Shown are actives, neighbours in structure and some others; about 2.2% of the full set was active somewhere.
DYRK1A inh = blocks rat Dyrk1A kinase activity; 310,000 tested, 0.43% active; ADP-Glo luminescence, NFATc1 peptide; AID 504441; inhibition, % at 12.5 µM; Q63470; in the data active = inhibition above about 50%;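 note: plate controls were vehicle with enzyme for no effect and no enzyme for full effect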
CAL PDZ FP-1 = CAL PDZ (human) peptide binding inhibition; 300,000 tested, 0.92% active; purified CAL PDZ, TMR-peptide fluorescence polarization, 1 h; inhibition, % at 24.9 µM; AID 602252;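 active = mean inhibition of at least 30% with at least half of replicates also reaching 30%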;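 note: 0% = DMSO neutral control and 100% = excess unlabeled competitor peptide PRC23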
CDK5 p35 inh = CDK5/p35 (human) kinase inhibition. Q00535+Q15078. Recombinant CDK5/p35, ADP-Glo luminescence, 60 min. inhibition, % at 10 µM. 330,000 tested, 0.01% active. AID 488839;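 active = highest replicate inhibition of at least 50% and at least 75% of replicates reaching 50%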;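 note: plate controls were DMSO neutral control for no effect and GW8510 at 10 µM for full effect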
CAL PDZ FP-2 = inhibitors of human CAL PDZ peptide binding | Q9HD26 | purified CAL PDZ, TMR-peptide fluorescence polarization, 1 h | inhibition, % at 20 µM | 330,000 tested, 0.02% active;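 active = highest replicate inhibition of at least 40%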;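 note: plate controls were DMSO neutral control wells for no effect and unlabeled competitor peptide control wells for full effect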
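Control set: unlabelled peptide and DMSO controls / Material: purified CerCALP PDZ construct / Timing: 1 h incubation at room temperature before polarization reading / Doses: 20 µM, one dose / Detection: fluorescence polarization (mP)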
dFosB act-1 = enhances mouse delta FosB homodimer DNA binding; activation, % at 25 µM; P13346; purified delta FosB, TAMRA-CDK5 oligo fluorescence polarization; percent of positive-control signal above neutral wells; 340,000 tested, 0.99% active;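 active = mean activation above about 17%, with every replicate also reaching it, limit read from the data, passing the limit was not always enough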
Target sequence (P13346 whole entry, looked up): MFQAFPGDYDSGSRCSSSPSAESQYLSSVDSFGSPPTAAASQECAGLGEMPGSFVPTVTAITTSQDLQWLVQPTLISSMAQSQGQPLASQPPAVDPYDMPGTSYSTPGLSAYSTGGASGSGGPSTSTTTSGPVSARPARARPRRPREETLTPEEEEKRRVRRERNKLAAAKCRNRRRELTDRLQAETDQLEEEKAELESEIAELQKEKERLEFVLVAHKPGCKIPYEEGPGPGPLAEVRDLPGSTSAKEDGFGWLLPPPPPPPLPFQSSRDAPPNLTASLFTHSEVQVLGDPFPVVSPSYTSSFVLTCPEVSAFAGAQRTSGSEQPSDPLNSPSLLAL
Rtt109 Vps75 = blocks Candida albicans Rtt109/Vps75 acetyltransferase activity | Q5AAJ8 | purified Rtt109/Vps75, ThioGlo CoA-SH fluorescence, 4 h | inhibition, % at 34.9 µM | 330,000 tested, 0.16% active | AID 540336;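 active = inhibition of at least 50% in every replicate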
dFosB act-2 = enhances mouse delta FosB homodimer binding to DNA | shares compounds with dFosB act-1 | 2,400 tested, under 10 active | AID 588690 | activation, % at 24.9 µM | purified delta FosB, TAMRA-CDK5 oligo fluorescence polarization; normalised: neutral wells 0, positive control 100;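 active = highest replicate activation at or above 34% and every replicate reaching that threshold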;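 note: higher polarization means more probe DNA bound by delta FosB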
* marks the source's active call; other numbers are inactive results; u = inconclusive; x = not tested or not shown.

SMILES	DYRK1A inh	CAL PDZ FP-1	CDK5 p35 inh	CAL PDZ FP-2	dFosB act-1	Rtt109 Vps75	dFosB act-2
O=C(COC(=O)c1ccc(OC(F)F)cc1)NC(=O)NC1CCCC1	2	-3	-2	0	-7	15	x
CC(C)c1ccc(OCC(=O)NC(C)c2ccccc2)cc1 (stereo not given)	-1	0	0	0	-8	-3	x
CN(C)c1cccc(C(=O)NCC(c2ccco2)N(C)C)c1 (stereo not given)	-1	2	-3	-2	-7	-2	x
Cc1ccc(/C=N/NC(=O)c2cc(-c3ccc(C)o3)[nH]n2)cc1	-2	8	0	-3	2	-6	x
O=C1CC(C(=O)Nc2ccc(Cl)c(Cl)c2)S/C(=N\N=C\c2ccco2)N1 (stereo not given)	-7	0	-1	0	32*	5	0
Cc1cccc(NC(=O)CCCn2c(=S)[nH]c3ccccc3c2=O)c1	0	-3	-1	-3	25*	-5	1
COc1ccc(CC(=O)NCC(C)(C)N2CCOCC2)cc1	-7	-2	0	-2	-2	-9	x
COc1ccc(-c2nnn(CC(=O)NCc3ccccc3)n2)cc1OC	-1	0	0	-2	11	-13	x
COc1ccc(CCNC(=O)CN(CCc2ccccc2)S(C)(=O)=O)cc1OC	-9	-2	0	-2	-5	0	x
COc1cc(NC(=S)NCCc2ccc(S(N)(=O)=O)cc2)c(OC)cc1Cl	0	1	1	-1	-7	1	x
Cc1cc(C)c2nc(SCC(=O)NCCN3C(=O)CSC3=O)cc(C)c2c1	-4	4	-2	0	-8	-4	x
Cc1ccccc1NC(=O)Cc1nc(COC(=O)c2cc([N+](=O)[O-])ccc2N)cs1	x	x	0	-2	27*	-1	-7
O=C(C[n+]1cnn(CC(=O)c2ccc(Cl)cc2Cl)c1)c1ccc([N+](=O)[O-])cc1	-1	0	4	1	32*	-6	2
OC(COc1cccc2ccccc12)CN1CCN(c2ccccc2Cl)CC1 (stereo not given)	-1	-2	-1	1	7	-1	x
COC(=O)c1c(NC(=O)CSc2ncnc3[nH]ncc23)sc2c1CCC2	0	1	1	-1	29*	-5	3
Cc1ccc(NC(=O)CSc2nnnn2-c2ccc3c(c2)OCO3)cc1C	0	3	0	-2	40*	31	0
COc1ccc(Cn2c(=O)[nH]c3cc(C(=O)N4CCN(c5ccccc5F)CC4)ccc3c2=O)cc1	-1	0	1	-1	18*	-8	5
CNc1c(NS(=O)(=O)c2ccc3c(c2)CCCC3)c(=O)oc2ccccc12	-6	-4	-3	0	37*	-4	-3
O=C1COc2ccc(C(=O)COC(=O)/C=C/c3cccc(F)c3)cc2N1	-2	4	0	1	80*	5	4
CNC(=O)c1c[nH]c2ccc(S(=O)(=O)Nc3cccc(SC)c3)cc2c1=O	-1	-5	1	-4	19*	2	2
NC(=O)c1ccc(NC(=O)COC(=O)c2ccc3c(c2)OCO3)cc1	x	5	0	0	24*	3	-2
C=CCc1cccc2cc(C(=O)OCC(=O)c3ccccc3)c(=O)oc12	-3	2	0	-1	-2	-2	x
COc1cc(O)c(/C=N/NC(=O)c2ccncc2)c(OC)c1[N+](=O)[O-]	-3	x	0	0	-4	7	x
CC(=O)Nc1ccc(NC(=O)Cn2c(=O)n(-c3ccc(F)cc3)c(=O)c3oc4ccccc4c32)cc1	-7	-6	-4	-3	21*	-2	1
COc1ccc2[nH]c3c(=O)n(/N=C/c4ccc(OC)c(CN5CCCC5)c4)c(C)nc3c2c1	31	-3	5	1	-5	13	x
SMILES	DYRK1A inh	CAL PDZ FP-1	CDK5 p35 inh	CAL PDZ FP-2	dFosB act-1	Rtt109 Vps75	dFosB act-2
Cc1ccc(OCCOCCN(C)C)c(Cl)c1	-3	-2	0	-2	-10	7	x
CC(C)C(=O)OC/C(O)=C(\C#N)c1nc2ccccc2[nH]1	-1	-2	-1	0	-1	-2	x
N=c1c(C(=O)NCc2ccccc2)cc2c(=O)n3ccccc3nc2n1Cc1ccco1	0	0	-1	-4	-13	-36	x
Cc1ccc(NC(=O)Cn2nnc(C(=O)NCCc3ccccc3)c2N)cc1Cl	-1	-5	0	-3	19*	-2	2
Cc1cc(C(=O)Nc2cc(S(C)(=O)=O)ccc2Cl)c(C)o1	x	-2	-1	0	-3	-2	x
Cc1[nH]c(=O)[nH]c(=O)c1N1CCOCC1	-8	8	-2	0	-8	5	x
O=C(N/N=C/c1ccccc1)c1[nH]ncc1Br	6	-4	4	x	-3	-3	x
Cc1ccc2nc3c(cc2c1)c(NC(=O)c1ccccn1)nn3CC(C)C	-6	-2	0	-2	8	-1	x
Cc1ccc(NC(=O)CCn2c(=O)c3cccn3c3ccccc32)c(C)c1	4	2	2	-1	u	-4	x
CCN1CCN(C(=O)c2ccc(Cl)c(S(=O)(=O)N(C)c3ccccc3)c2)CC1	-1	-2	1	1	-4	-6	x
Cc1ccc(NC(=O)CC2S/C(=N/N=C/c3ccco3)NC2=O)cc1Cl (stereo not given)	5	-1	-2	-1	33*	-6	-1
O=C(NNC(=O)c1ccc(NC(=O)c2ccccc2)cc1)Nc1ccccc1	12	x	1	1	25*	2	-1
N#Cc1c(N)nc(SCC(=O)NCCc2ccccc2)c(C#N)c1-c1cccs1	1	-2	-1	0	36*	5	0
O=C1Cc2c([nH]c3ccc([N+](=O)[O-])cc23)-c2ccccc2N1	x	-2	2	0	31*	-10	3
COc1cccc(C(=O)NC(=S)Nc2ccc3[nH]c(=O)[nH]c3c2)c1	3	-2	-1	-1	3	4	x

Bioassay records deposited in PubChem BioAssay by Broad Institute.
